Screens: PubChem BioAssay, several laboratories
The list is not random: actives were taken first. Their share in the collection is about 4.2%.
SENP1 FRET inh – blocks the human SENP1 SUMO protease catalytic domain. Q9P0U3. recombinant SENP1 catalytic domain, CyPet-SUMO1-YPet FRET cleavage. inhibition, % at 10 µM. 360,000 tested, 0.21% active. AID 624204;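 active = inhibition at least 30% at 10 µM, raw YFP signal under a set limit, fluorescence ratio 0.5 to 1.5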;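 also: 0% = enzyme with DMSO and 100% = no enzyme wells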
Target sequence (Q9P0U3 419-644 limits assumed): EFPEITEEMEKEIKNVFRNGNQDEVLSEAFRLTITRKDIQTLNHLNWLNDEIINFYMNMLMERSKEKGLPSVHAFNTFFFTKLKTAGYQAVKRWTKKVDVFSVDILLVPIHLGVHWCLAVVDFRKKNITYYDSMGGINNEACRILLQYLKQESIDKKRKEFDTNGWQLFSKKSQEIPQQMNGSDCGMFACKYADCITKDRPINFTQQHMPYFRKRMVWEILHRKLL
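Test system: recombinant human SENP1 catalytic domain, His6-tagged / Medium: pH 8 Tris buffer with EDTA, NaCl, BME, BSA, NP40, catalase / Also added: SUMO1 FRET substrate flanked by Cypet and Ypet, 25 nM / Times: 50 min reaction at room temperature / Signal: FRET, CFP and YFP emission / Control set: no-enzyme low control and enzyme-plus-DMSO high control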
FXN GAA850 act – activators of GAA850 frataxin (FXN) promoter | 360,000 tested, 0.56% active | activation, % at 6 µM | HEK293 lucGAA850 FXN promoter luciferase reporter, 24 h; percent of 10 µM SAHA response;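 active = activation above the average of all compounds screened plus 3 SD, cutoff fixed separately per campaign, cut at about 7.5% in these data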;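 also: 0% = DMSO wells and 100% = 10 µM SAHA wells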
AHR act – activates the human aryl hydrocarbon receptor; P35869; AHR-responsive luciferase reporter cells, luminescence; activation, % at 5 µM; 320,000 tested, 2.5% active; AID 2796; in the data active = activation above about 47%;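 also: 0% = vehicle wells and 100% = reference agonist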
HDAC3 inhib – inhibitors of human histone deacetylase 3 | O15379 | recombinant HDAC3, fluorogenic peptide/trypsin coupled, fluorescence | inhibition, % at 8.3 µM | 320,000 tested, 0.15% active | AID 2718; in the data active = inhibition above about 26%, passing the limit was not always enough; inconclusive = no clear call, values can overlap the other calls
Target sequence (O15379 whole entry, looked up): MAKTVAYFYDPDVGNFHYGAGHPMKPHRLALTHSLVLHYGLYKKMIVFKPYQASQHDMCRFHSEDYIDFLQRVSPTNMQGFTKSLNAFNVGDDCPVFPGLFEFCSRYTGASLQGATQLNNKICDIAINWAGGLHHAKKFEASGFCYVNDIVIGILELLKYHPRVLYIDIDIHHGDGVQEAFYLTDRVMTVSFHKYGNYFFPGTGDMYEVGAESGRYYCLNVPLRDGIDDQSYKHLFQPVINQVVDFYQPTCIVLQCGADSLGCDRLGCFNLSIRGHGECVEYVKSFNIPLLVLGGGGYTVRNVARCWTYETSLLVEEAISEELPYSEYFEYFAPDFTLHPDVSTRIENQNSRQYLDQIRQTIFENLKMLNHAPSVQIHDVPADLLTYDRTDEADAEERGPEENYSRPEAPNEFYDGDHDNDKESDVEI
CTSL1 counter-1 – counter-screen for PFM18AAP inhibitors: inhibitors of F. hepatica cathepsin L1; recombinant F. hepatica cathepsin L1, Z-Leu-Arg-MCA fluorescence; inhibition, % at 5.96 µM; 300,000 tested, 0.49% active; AID 1906;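 active = inhibition above the mean of all tested compounds plus 3 SD, set per screening campaign, cut at about 17% in these data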;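 also: 0% = plate median of test compound wells and 100% = 1 µM Z-Phe-Ala-diazomethylketone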
PfM18AAP inh-1 – blocks P. falciparum M18 aspartyl aminopeptidase; recombinant PfM18AAP, H-Glu-NHMec fluorogenic cleavage; 290,000 tested, 1.2% active; inhibition, % at 7.35 µM;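 active = inhibition above the campaign mean inhibition over all tested compounds plus 3 SD, cut at about 28% in these data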;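 also: 0% = plate median of test compound wells and 100% = 2 mM ZnCl2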
PfM18AAP inh-2 – PfM18AAP inhibition, confirmation | shares compounds with PfM18AAP inh-1 | AID 2170 | inhibition, % at 7.35 µM | recombinant PfM18AAP, H-Glu-NHMec fluorogenic cleavage | 2,400 tested, 28% active;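 active = mean inhibition over replicate wells above the hit cutoff set for the earlier primary screen, cut at about 29% in these data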;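 also: 0% = median of test compound wells and 100% = 2 mM ZnCl2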
CTSL1 counter-2 – counter-screen for PFM18AAP inhibitors: confirmation of human cathepsin L inhibitors | shares compounds with PfM18AAP inh-1 | purified cathepsin L1, Z-Leu-Arg-MCA fluorescence | inhibition, % at 5.96 µM | 2,400 tested, under 10 active;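 active = average inhibition across replicates above the hit cutoff set in the earlier primary screen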;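 also: 0% = median of test compound wells and 100% = Z-Phe-Ala-diazomethylketone 1 µM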
Numbers without * were called inactive.

Screening COc1ccc(C(O)c2nc(-c3cc(F)cc(Cl)c3)cs2)cc1 (centres undefined) returned SENP1 FRET inh 1 and FXN GAA850 act 0.
`C(=N\Nc1ccc2nncn2n1)/c1ccccn1` gave SENP1 FRET inh 0, FXN GAA850 act 0, AHR act 2, HDAC3 inhib 3, CTSL1 counter-1 2, PfM18AAP inh-1 41*, PfM18AAP inh-2 -5 and CTSL1 counter-2 -5.
For O=C(c1ccc(Cl)cc1)c1c[nH]c(C(=O)NNc2cccc(Cl)n2)c1 the results were SENP1 FRET inh 3, FXN GAA850 act 4, AHR act -3, HDAC3 inhib -4, CTSL1 counter-1 -3, PfM18AAP inh-1 51*, PfM18AAP inh-2 36* and CTSL1 counter-2 -6.
`CCOC(=O)c1oc2c(CN3CCN(C)CC3)c(O)c(CC)cc2c(=O)c1-c1nc2ccccc2s1` gave SENP1 FRET inh 0 and FXN GAA850 act 1.
Cc1cc(SCC(=O)N/N=C/c2ccc(O)c(O)c2O)c(C)cc1Br was read as SENP1 FRET inh 2, FXN GAA850 act -3, AHR act 6, HDAC3 inhib -2, CTSL1 counter-1 -2, PfM18AAP inh-1 53*, PfM18AAP inh-2 22 and CTSL1 counter-2 -8.
For O=[N+]([O-])c1nn(-c2cccc(Cl)c2)n(O)c1=NCc1cccnc1 the results were SENP1 FRET inh 2, FXN GAA850 act 4, AHR act 1, HDAC3 inhib -5, CTSL1 counter-1 2 and PfM18AAP inh-1 7.
Screening CCOc1ccccc1/C=c1\sc2ncnn2c1=O returned SENP1 FRET inh 0, FXN GAA850 act -1, AHR act 0, HDAC3 inhib 6, CTSL1 counter-1 -3, PfM18AAP inh-1 51*, PfM18AAP inh-2 29* and CTSL1 counter-2 -1.
`O=C(Oc1ccccc1O)c1cccc2ccccc12` gave SENP1 FRET inh -1, FXN GAA850 act 4, AHR act 23, HDAC3 inhib 2, CTSL1 counter-1 -1, PfM18AAP inh-1 61*, PfM18AAP inh-2 5 and CTSL1 counter-2 0.
Screening COc1ccc(-c2cc(-c3ccc(OC)c(OC)c3)n[nH]2)c(O)c1 returned SENP1 FRET inh 2, FXN GAA850 act 1, AHR act 4, HDAC3 inhib 0, CTSL1 counter-1 13 and PfM18AAP inh-1 2.
Screening Fc1ccccc1-n1cc(-c2ccccc2)[nH]c1=S returned SENP1 FRET inh 2, FXN GAA850 act 3, AHR act 36, HDAC3 inhib -6, CTSL1 counter-1 -1 and PfM18AAP inh-1 18.
For COC(=O)[C@@]1(Cc2ccccc2)[C@H]2C(=O)N(Cc3ccccc3)C(=O)[C@H]2[C@H]2CN=C(SCC3CC3)N21 the results were SENP1 FRET inh 0 and FXN GAA850 act 0.
Screening CCOC(=O)c1sc(N=NC2=C(O)CCCC2=O)c(C(=O)OCC)c1C returned SENP1 FRET inh -4, FXN GAA850 act 1, AHR act 0, HDAC3 inhib 3, CTSL1 counter-1 8, PfM18AAP inh-1 35*, PfM18AAP inh-2 -41 and CTSL1 counter-2 2.
For COC(=O)C1=NN(c2ccc(OC)cc2)C2C(=O)N(c3ccccc3OC)C(=O)C12 (centres undefined) the results were SENP1 FRET inh 16, FXN GAA850 act 0, AHR act -1, HDAC3 inhib -2, CTSL1 counter-1 2 and PfM18AAP inh-1 1.
CS(=O)(=O)N(CC(=O)Nc1ccc2c(c1)OCO2)Cc1ccccc1 was read as SENP1 FRET inh 0, FXN GAA850 act 1, AHR act 15, HDAC3 inhib 0, CTSL1 counter-1 8 and PfM18AAP inh-1 -1.
Screening CN(CC(=O)Nc1cc(Cl)ccc1C#N)C1CCS(=O)(=O)C1 (centres undefined) returned SENP1 FRET inh -4, FXN GAA850 act 1, AHR act 19 and HDAC3 inhib 3.
CN(C)N1C(=O)c2c(Cl)c(Cl)c(Cl)c(Cl)c2C1=O was read as SENP1 FRET inh -1 and FXN GAA850 act 1.
For CCn1c(-c2cc(-c3ccccc3)sc2N)n[nH]c1=S the results were SENP1 FRET inh 2, FXN GAA850 act 2, AHR act 73*, HDAC3 inhib 6, CTSL1 counter-1 0, PfM18AAP inh-1 41*, PfM18AAP inh-2 8 and CTSL1 counter-2 4.
`O=C(Nc1ccc(Cl)cc1Cl)Nn1cnnc1` gave SENP1 FRET inh 2, FXN GAA850 act 0, AHR act -1, HDAC3 inhib -6, CTSL1 counter-1 1, PfM18AAP inh-1 83*, PfM18AAP inh-2 77* and CTSL1 counter-2 -2.
Cc1nc(C)c(C(=O)NNC(=O)Nc2ccc(Cl)cc2)s1 was read as SENP1 FRET inh 3, FXN GAA850 act 1, AHR act 0, HDAC3 inhib 0, CTSL1 counter-1 1, PfM18AAP inh-1 55*, PfM18AAP inh-2 25 and CTSL1 counter-2 4.
`CCN1CCc2c(sc(NC(=S)NC(=O)c3ccco3)c2C(N)=O)C1` gave SENP1 FRET inh -38, FXN GAA850 act 2, AHR act 7, HDAC3 inhib 0, CTSL1 counter-1 2, PfM18AAP inh-1 33*, PfM18AAP inh-2 -14 and CTSL1 counter-2 0.
Screening COc1ccc(N(C(=O)c2snc(C(N)=O)c2N)C(C(=O)NC2CCCC2)c2cccs2)c(OC)c1 (centres undefined) returned SENP1 FRET inh -13, FXN GAA850 act 2, AHR act 0, HDAC3 inhib 2, CTSL1 counter-1 6 and PfM18AAP inh-1 2.
O=C(NCCc1cn[nH]c1)c1ccc2oc(CCc3ccccc3)nc2c1 was read as SENP1 FRET inh -2 and FXN GAA850 act 1.
COC(=O)c1nc(NNC(=O)c2ccccc2)sc1-c1ccccc1 was read as SENP1 FRET inh 1, FXN GAA850 act 1, AHR act 0, HDAC3 inhib 5, CTSL1 counter-1 -1, PfM18AAP inh-1 46*, PfM18AAP inh-2 10 and CTSL1 counter-2 -2.
COc1ccccc1NC(=O)NNC(=O)c1ccc2ccccc2c1O was read as SENP1 FRET inh -2, FXN GAA850 act 0, HDAC3 inhib 3, PfM18AAP inh-1 33*, PfM18AAP inh-2 4 and CTSL1 counter-2 0.
For Cc1cc(N/N=C/c2ccc(O)cc2O)nc(-n2nc(C)cc2C)n1 the results were SENP1 FRET inh -2, FXN GAA850 act -2, AHR act 0, HDAC3 inhib -2, CTSL1 counter-1 10, PfM18AAP inh-1 51*, PfM18AAP inh-2 33* and CTSL1 counter-2 1.
